High-throughput results from PubChem BioAssay.
Shown are actives, neighbours in structure and some others; about 1.9% of the full set was active somewhere.
VIM-2 inhibitor: blocks Pseudomonas aeruginosa VIM-2 metallo-beta-lactamase | purified VIM-2, nitrocefin hydrolysis, epi-absorbance fluorescence | inhibition, % at 5.6 µM | 0.89% of 290,000 active | AID 1527;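 active = inhibition above the mean of all tested compounds plus 3 SD, cutoff set per screening run, cut at about 7.5% in these data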;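 note: red hydrolysis product quenches plate fluorescence so inhibitors raise well fluorescence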
HCV NS3 hel inh: HCV NS3 helicase inhibition; inhibition, % at 10.9 µM; NS3 helicase DNA unwinding, Cy5 molecular beacon fluorescence; 0.56% of 290,000 active;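 active = inhibition above the mean of all tested compounds plus 3 SD, set per campaign, cut at about 35% in these data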
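assay system = NS3 helicase fragment of HCV | buffer or medium = MOPS pH 6.5, MgCl2, DTT, Tween20, BSA | timing = 60 min unwinding reaction at 25 °C after ATP addition | signal = Cy5 beacon fluorescence read at start and 1 h | read-out basis = % inhibition of unwinding | control set = low DMSO, high thioflavine S at 110 µM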
DNA FID counter: fluorescent intercalator displacement, NS3 helicase counter-screen; DNA fluorescent intercalator displacement, fluorescence; inhibition, % at 7.9 µM; 0.17% of 290,000 active; in the data active = inhibition above about 37%;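 note: higher means more ethidium bromide displaced from hairpin DNA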
IMP-1 inh-1: inhibitors of Pseudomonas aeruginosa IMP-1 metallo-beta-lactamase; AID 1556; 0.45% of 290,000 active; inhibition, % at 5.6 µM; purified IMP-1, nitrocefin hydrolysis, epi-absorbance fluorescence;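 active = inhibition above the mean plus 3 SD of all compounds in the same screening run, cut at about 4.5% in these data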
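Material – recombinant IMP-1 enzyme, purified · Amount – IMP-1 0.2 nM before substrate addition · Medium – HEPES buffer pH 7.1 with ZnSO4 and Brij 35 · Timing – 25 °C, 15 min preincubation, 25 min reaction · Measured by – plate fluorescence quenching by hydrolysis product, ex 480/em 530 nm · Read-out – percent enzyme inhibition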
IMP-1 inh-2: selectivity counter-screen for VIM-2 inhibitors: IMP-1 metallo-beta-lactamase inhibitors | shares compounds with VIM-2 inhibitor | purified IMP-1, nitrocefin hydrolysis, epi-absorbance fluorescence | inhibition, % at 5.6 µM | 1,300 tested, under 10 active | AID 1856; call rule not given here
VIM-2 FRET inh: VIM-2 FRET inhibition, artifact counter-screen; AID 1857; inhibition, % at 5.6 µM; shares compounds with VIM-2 inhibitor; purified VIM-2, CCF2 FRET substrate hydrolysis; 23% of 1,300 active;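 active = inhibition above the mean of all tested compounds plus 3 SD, cut at about 19% in these data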
TEM-1 counter: selectivity counter-screen for VIM-2 inhibitors: E. coli TEM-1 inhibitors; Purified TEM-1, nitrocefin hydrolysis, epi-absorbance fluorescence; 3% of 1,300 active; inhibition, % at 5.6 µM; shares compounds with VIM-2 inhibitor;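 active = inhibition above that campaign's mean inhibition plus 3 SD, cut at about 0.46% in these data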
Target sequence (P62593 whole entry, looked up): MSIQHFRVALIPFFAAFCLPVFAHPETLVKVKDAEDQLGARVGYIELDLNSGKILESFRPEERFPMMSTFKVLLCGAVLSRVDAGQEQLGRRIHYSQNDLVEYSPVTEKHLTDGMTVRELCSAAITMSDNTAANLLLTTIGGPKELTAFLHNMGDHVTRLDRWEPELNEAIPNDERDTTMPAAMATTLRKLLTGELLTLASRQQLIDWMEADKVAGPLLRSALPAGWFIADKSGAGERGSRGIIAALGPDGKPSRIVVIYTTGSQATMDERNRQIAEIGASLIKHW
VIM-2 confirm 2: confirmation of P. aeruginosa VIM-2 metallo-beta-lactamase inhibitors; purified VIM-2, nitrocefin hydrolysis, epi-absorbance; AID 2187; 96% of 1,300 active; shares compounds with VIM-2 inhibitor; inhibition, % at 5.6 µM;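 active = inhibition of the VIM-2 beta-lactamase enzyme above about 11% from the earlier first-round screen, limit read from the data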
Each line names hits and unclear results; the compound was inactive in the other large screens (follow-up assays come after a bar, where shown).

Cc1cc(OCC(=O)NCC(O)c2ccccc2)c2c3c(c(=O)oc2c1)CCCC3 (stereo unspecified)	none
CN(C)C(Cc1ccccc1)C(=O)c1cccs1 (stereo unspecified)	none
O=[As](O)(O)c1ccc(N=Nc2ccc(O)cc2)cc1	IMP-1 inh-1 5.1
N#Cc1c(N2CCNCC2)nc(-c2ccco2)c2c1CCCC2	VIM-2 inhibitor 8.9
COc1ccc(C(=O)OC2C[C@H]3CC[C@@H](C2)N3O)cc1OC (stereo partly specified)	none
Cc1cc(OCC(=O)NCC2CCC(C(=O)O)CC2)c2c3c(c(=O)oc2c1)CCC3 (stereo unspecified)	none
COc1cc2c(cc1O)C[C@H]1NCCc3cc4c(c-2c31)OCO4	DNA FID counter 38.0
O=P(O)(O)Oc1ccccc1P(=O)(c1ccccc1)c1ccccc1	VIM-2 inhibitor 16.8 | IMP-1 inh-2 inactive | VIM-2 FRET inh 23.1 | TEM-1 counter inactive | VIM-2 confirm 2 20.6
CCN(CC)c1ccc(/C=C/[N+](=O)[O-])cc1	IMP-1 inh-1 6.5
CC(C)Cc1nnc(NC(=O)CCC(=O)N2CCC3(CC2)OCCO3)s1	none
O=C1C2CCN(CC2)C1Cc1ccc(OCc2ccccc2)cc1 (stereo unspecified)	none
CCN(CC)CCNC(=O)c1c(O)c2ccccc2n(Cc2ccccc2)c1=O	none
CCN1/C(=C\C=C\C2=[N+](CC)c3ccccc3C2(C)C)C(C)(C)c2ccccc21	IMP-1 inh-1 5.5
COc1ccccc1CCNCc1cccc(C(F)(F)F)c1	none
O=c1[nH]c(=S)n(C2CC2)c(O)c1C=NCCc1ccccc1	none
CCc1cc(=O)oc2cc(OCC(=O)N3C[C@H]4C[C@@H](C3)c3cccc(=O)n3C4)ccc12	none
COC(=O)C(C)Oc1cc(C)cc2oc(=O)c3c(c12)CCCC3 (stereo unspecified)	VIM-2 inhibitor 9.9
CC1CC(OP(O)(=S)c2ccc(N(C)C)cc2NC(=O)c2cccs2)CC(C)(C)C1 (stereo unspecified)	none
Cc1ccc(Cn2ccccc2=N)cc1	none
Cc1cc(=O)oc2c(C)c(OCC(=O)N3CCN(Cc4ccccc4)CC3)ccc12	VIM-2 inhibitor 44.7 | IMP-1 inh-2 inactive | VIM-2 FRET inh inactive | TEM-1 counter inactive | VIM-2 confirm 2 60.3
COC(=O)C(C)Oc1cc(C)cc2oc(=O)c3c(c12)CCC3 (stereo unspecified)	VIM-2 inhibitor 11.4
CCn1c(O)c(C(=O)CC2NCCc3ccccc32)c(=O)n(CC)c1=S (stereo unspecified)	IMP-1 inh-1 9.6
O=C1C2CCCN2C(c2cccc(Cl)c2)N1c1ccccn1 (stereo unspecified)	DNA FID counter 38.0
CC(C)n1c(=O)c(C=Nc2ccc(Cl)cc2)c(O)n(Cc2ccco2)c1=O	HCV NS3 hel inh 47.4
CN(C)c1ccc(NC(=O)CN2C(=O)CN=C(c3ccccc3)c3cc(Cl)ccc32)cc1	IMP-1 inh-1 4.5
CCn1c(O)c(/C=N/N2CCOCC2)c(=O)n(CC)c1=S	none
Cc1cc(OCc2nn[nH]n2)c2c3c(c(=O)oc2c1)CCC3	VIM-2 inhibitor 11.8
CCN(CC)C(=O)c1ccc(NC(=O)COc2ccc(-c3nn(C)c(=O)c4ccccc34)cc2)cc1	VIM-2 inhibitor 9.0
CCCCCCC[n+]1ccc(-c2cc[n+](CCCCCCC)cc2)cc1	DNA FID counter 54.8, IMP-1 inh-1 5.0
O=C(O)c1cccc2c1NC(C(=O)O)C1CC(Sc3ccccc3[N+](=O)[O-])C(Cl)C21 (stereo unspecified)	IMP-1 inh-1 5.2
COC(=O)N(c1ccccc1)P(=O)(Oc1ccccc1)Oc1ccccc1	none
NC1=NC(=O)C(c2ccccc2)O1 (stereo unspecified)	none
CCCOc1ccccc1C1SCC(=O)Nc2c1c(=O)[nH]n2C(C)CCC (stereo unspecified)	VIM-2 inhibitor 8.7
COc1cccc(N=Cc2c(O)n(Cc3ccco3)c(=O)[nH]c2=O)c1	none
CCN(CC)CCCNC(=O)c1c(O)c2ccccc2n(Cc2ccccc2)c1=O	VIM-2 inhibitor 12.1
COc1cc2c(cc1OC)-c1c(OC)c(OC)cc3c1C(C2)N(C)CC3 (stereo unspecified)	none
Cc1cc(OCC(=O)N[C@@H](Cc2ccccc2)C(=O)O)c2c3c(c(=O)oc2c1)CCCC3	VIM-2 inhibitor 11.3
COc1cc2c(cc1OC)-c1c3c(cc4c1[C@@H](C2)N(C)CC4)OCO3	DNA FID counter 67.2
CCOC(=O)c1c(C)n(Cc2ccccc2)c2ccc(OCC(O)CNC(C)(C)C)cc12 (stereo unspecified)	none
CN(C)C(=O)Oc1ccc(Br)c2ccccc12	none
NC(=S)c1cn(C2OC(CO)C(O)C2O)c2ncnc(N)c12 (stereo unspecified)	IMP-1 inh-1 12.3
O=C(COc1ccc(Cl)cc1)N1CCN(Cc2ccccc2)CC1	none
CCC(COC(=O)c1cc(OC)c(OC)c(OC)c1)(c1ccccc1)N(C)C (stereo unspecified)	IMP-1 inh-1 41.0
CCN(CC)C(=O)c1ccc(NC(=O)c2cn(-c3ccccc3)nc2-c2ccc(OC)cc2)cc1	none
COCCCN1CCN(c2nnc3n2-c2sc(Br)cc2C(c2ccccc2Cl)=NC3)CC1	IMP-1 inh-1 8.3
CN(C)C(=O)Oc1ccc2c(=O)c(Oc3ccccc3Br)coc2c1	none
Cc1cc(OCC(=O)NCc2cccnc2)c2c3c(c(=O)oc2c1)CCCC3	VIM-2 inhibitor 32.6 | IMP-1 inh-2 inactive | VIM-2 FRET inh inactive | TEM-1 counter inactive | VIM-2 confirm 2 39.7
CCOC(=O)C1(CCc2ccccc2)CCN(CC(O)CO)CC1 (stereo unspecified)	none
CCCOP(=O)(OCCC)C(NC(=O)c1cc(OC)c(OC)c(OC)c1)c1ccccc1 (stereo unspecified)	none
Cc1cc(C=C2C(=O)N(C)C(=S)N(C)C2=O)c(C)n1-c1ccncc1	IMP-1 inh-1 17.9
CCOC(=O)C(C)Oc1cc(C)cc2oc(=O)c3c(c12)CCCC3 (stereo unspecified)	none
COc1ccc(-n2c(O)c(/C=C/C=Nc3ccccc3)c(=O)[nH]c2=O)cc1	IMP-1 inh-1 9.4
Cc1ccc(NC(=O)CN2C(=O)CN=C(c3ccccc3)c3cc(Cl)ccc32)cc1	none
